Tests used:
Format in all cases: functional
NCI/ADR-RES [1] = assay: Growth inhibition of human NCI/ADR-RES cells assessed tumor cell growth at 10^-5 M; design: scale not given: the % may be the effect or the level left
Method in brief: (§1)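 NCI 60-human-tumor-cell-line panel screen. Each compound was tested at a single concentration of 10^-5 M, and percent growth of tumor cells was recorded for each cell line. Growth inhibition was expressed from these percent-growth values.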

SN12C [2] = assay: Growth inhibition of human SN12C cells
NCI-H460 = assay: Growth inhibition of human NCI-H460 cells assessed tumor cell growth at 10^-5 M; design: scale not given: the % may be the effect or the level left; method in brief: as §1
U-251 = assay: Growth inhibition of human U251 cells
COLO 205 = assay: Growth inhibition of human COLO205 cells assessed tumor cell growth at 10^-5 M; design: scale not given: the % may be the effect or the level left; method in brief: as §1
T47D = assay: Growth inhibition of human T47D cells assessed tumor cell growth at 10^-5 M; design: scale not given: the % may be the effect or the level left
Method in brief: (§2)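 Single-dose screen at 10^-5 M across the 60 human tumor cell line panel, run to NCI standards. The value is the percent growth of each cell line in the presence of compound. Compounds active at this dose moved on to five-concentration testing (10^-4 to 10^-8 M).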

M14 [3] = assay: Growth inhibition of human M14 cells
786-0 = assay: Growth inhibition of human 786-0 cells assessed tumor cell growth at 10^-5 M; design: scale not given: the % may be the effect or the level left; method in brief: as §1
A549 = assay: Growth inhibition of human A549 cells assessed tumor cell growth at 10^-5 M; design: scale not given: the % may be the effect or the level left; method in brief: as §1
HCC 2998 = assay: Growth inhibition of human HCC2998 cells
SW-620 = assay: Growth inhibition of human SW620 cells assessed tumor cell growth at 10^-5 M; design: scale not given: the % may be the effect or the level left; method in brief: as §2
UO-31 = assay: Growth inhibition of human UO31 cells assessed tumor cell growth at 10^-5 M; design: scale not given: the % may be the effect or the level left; method in brief: as §2
KM12 = assay: Growth inhibition of human KM12 cells
MDA-MB-231 = assay: Growth inhibition of human MDA-MB-231 cells assessed tumor cell growth at 10^-5 M; design: scale not given: the % may be the effect or the level left; method in brief: as §1
EKVX [4] = assay: Growth inhibition of human EKVX cells assessed tumor cell growth at 10^-5 M; design: scale not given: the % may be the effect or the level left; method in brief: as §1
ACHN [5] = assay: Growth inhibition of human ACHN cells assessed tumor cell growth at 10^-5 M; design: scale not given: the % may be the effect or the level left; method in brief: as §1
UACC-62 = assay: Growth inhibition of human UACC62 cells assessed tumor cell growth at 10^-5 M; design: scale not given: the % may be the effect or the level left; method in brief: as §2
OVCAR-4 [6] = assay: Growth inhibition of human OVCAR4 cells
SNB-75 = assay: Growth inhibition of human SNB75 cells
LOX IMVI = assay: Growth inhibition of human LOXIMVI cells
OVCAR-3 = assay: Growth inhibition of human OVCAR3 cells assessed tumor cell growth at 10^-5 M; design: scale not given: the % may be the effect or the level left; method in brief: as §1
NCI-H23 = assay: Growth inhibition of human NCI-H23 cells assessed tumor cell growth at 10^-5 M; design: scale not given: the % may be the effect or the level left; method in brief: as §1
OVCAR-8 [7] = assay: Growth inhibition of human OVCAR8 cells assessed tumor cell growth at 10^-5 M; design: scale not given: the % may be the effect or the level left; method in brief: as §1
SN12C [8] = assay: Growth inhibition of human SN12C cells assessed tumor cell growth at 10^-5 M; design: scale not given: the % may be the effect or the level left; method in brief: as §1
SF-295 = assay: Growth inhibition of human SF295 cells
ACHN [9] = assay: Growth inhibition of human ACHN cells
SK-MEL-2 [10] = assay: Growth inhibition of human SK-MEL-2 cells assessed tumor cell growth at 10^-5 M; design: scale not given: the % may be the effect or the level left; method in brief: as §1
SK-OV-3 = assay: Growth inhibition of human SKOV3 cells
TK-10 = assay: Growth inhibition of human TK10 cells
SK-MEL-2 [11] = assay: Growth inhibition of human SK-MEL-2 cells
PC-3 = assay: Growth inhibition of human PC3 cells
[12] = Growth inhibition of human Hs 578T cells assessed tumor cell growth at 10^-5 M; design: scale not given: the % may be the effect or the level left; method in brief: as §1
MDA-MB-468 = assay: Growth inhibition of human MDA-MB-468 cells
SR = assay: Growth inhibition of human SR cells
NCI-H322M [13] = assay: Growth inhibition of human NCI-H322M cells
HCT-116 [14] = assay: Growth inhibition of human HCT116 cells
NCI/ADR-RES [15] = assay: Growth inhibition of human NCI/ADR-RES cells
SK-MEL-5 [16] = assay: Growth inhibition of human SK-MEL-5 cells assessed tumor cell growth at 10^-5 M; design: scale not given: the % may be the effect or the level left; method in brief: as §1
EKVX [17] = assay: Growth inhibition of human EKVX cells
CCRF-CEM = assay: Growth inhibition of human CCRF-CEM cells
OVCAR-4 [18] = assay: Growth inhibition of human OVCAR4 cells assessed tumor cell growth at 10^-5 M; design: scale not given: the % may be the effect or the level left; method in brief: as §1
NCI-H322M [19] = assay: Growth inhibition of human NCI-H322M cells assessed tumor cell growth at 10^-5 M; design: scale not given: the % may be the effect or the level left; method in brief: as §1
NCI-H226 = assay: Growth inhibition of human NCI-H226 cells assessed tumor cell growth at 10^-5 M; design: scale not given: the % may be the effect or the level left; method in brief: as §1
HCT-116 [20] = assay: Growth inhibition of human HCT116 cells assessed tumor cell growth at 10^-5 M; design: scale not given: the % may be the effect or the level left; method in brief: as §1
M14 [21] = assay: Growth inhibition of human M14 cells assessed tumor cell growth at 10^-5 M; design: scale not given: the % may be the effect or the level left; method in brief: as §1
OVCAR-5 = assay: Growth inhibition of human OVCAR5 cells
A498 = assay: Growth inhibition of human A498 cells assessed tumor cell growth at 10^-5 M; design: scale not given: the % may be the effect or the level left; method in brief: as §1
SK-MEL-5 [22] = assay: Growth inhibition of human SK-MEL-5 cells
HOP-92 = assay: Growth inhibition of human HOP92 cells assessed tumor cell growth at 10^-5 M; design: scale not given: the % may be the effect or the level left; method in brief: as §1
OVCAR-8 [23] = assay: Growth inhibition of human OVCAR8 cells
BT-549 = assay: Growth inhibition of human BT549 cells
HCT-15 = assay: Growth inhibition of human HCT15 cells assessed tumor cell growth at 10^-5 M; design: scale not given: the % may be the effect or the level left; method in brief: as §1
[24] = read-out: LC50 (the source's name)

## O=C1/C(=C\c2coc3ccccc3c2=O)c2ccccc2N1c1c(Cl)cccc1Cl
NCI/ADR-RES [1]
  Activity: 36.14%
SN12C [2]
  GI50: 3.3 µM
SN12C [2]; [24]
  CC50: > 100 µM
NCI-H460
  Activity: 19.05%
U-251
  GI50: 1.4 µM
U-251; [24]
  CC50: > 100 µM
COLO 205
  Activity: 55.33%
T47D
  Activity: 30.04%
M14 [3]
  GI50: 5.2 µM
M14 [3]; [24]
  CC50: > 100 µM
786-0
  Activity: 27.05%
A549
  Activity: 26.65%
HCC 2998
  GI50: 4.2 µM
HCC 2998; [24]
  CC50: > 100 µM
SW-620
  Activity: 35%
UO-31
  Activity: 42.56%
KM12
  GI50: 3 µM
KM12; [24]
  CC50: > 100 µM
MDA-MB-231
  Activity: 60.45%
EKVX [4]
  Activity: 33.14%
ACHN [5]
  Activity: 54.64%
UACC-62
  Activity: 36.62%
OVCAR-4 [6]
  GI50: 3.6 µM
OVCAR-4 [6]; [24]
  CC50: > 100 µM
SNB-75
  GI50: 1.9 µM
SNB-75; [24]
  CC50: > 100 µM
LOX IMVI
  GI50: 1.5 µM
LOX IMVI; [24]
  CC50: 57.5 µM
OVCAR-3
  Activity: 16.79%
NCI-H23
  Activity: 55.41%
OVCAR-8 [7]
  Activity: 31.58%
SN12C [8]
  Activity: 59.48%
SF-295
  GI50: 4.2 µM
SF-295; [24]
  CC50: > 100 µM
ACHN [9]
  GI50: 4.1 µM
ACHN [9]; [24]
  CC50: > 100 µM
SK-MEL-2 [10]
  Activity: 85.69%
SK-OV-3
  GI50: 35.4 µM
SK-OV-3; [24]
  CC50: > 100 µM
TK-10
  GI50: 3.3 µM
TK-10; [24]
  CC50: > 100 µM
SK-MEL-2 [11]
  GI50: 2.7 µM
SK-MEL-2 [11]; [24]
  CC50: 61.6 µM
PC-3
  GI50: 1.3 µM
PC-3; [24]
  CC50: > 100 µM
[12]
  Activity: 27.37%
MDA-MB-468
  GI50: 2.4 µM
MDA-MB-468; [24]
  CC50: > 100 µM
SR
  GI50: 1.4 µM
SR; [24]
  CC50: > 100 µM
NCI-H322M [13]
  GI50: 5.8 µM
NCI-H322M [13]; [24]
  CC50: > 100 µM
HCT-116 [14]
  GI50: 1.9 µM
HCT-116 [14]; [24]
  CC50: > 100 µM
NCI/ADR-RES [15]
  GI50: 3.3 µM
NCI/ADR-RES [15]; [24]
  CC50: > 100 µM
SK-MEL-5 [16]
  Activity: 20.33%
EKVX [17]
  GI50: 2.8 µM
EKVX [17]; [24]
  CC50: > 100 µM
CCRF-CEM
  GI50: 2 µM
CCRF-CEM; [24]
  CC50: > 100 µM
OVCAR-4 [18]
  Activity: 49.54%
NCI-H322M [19]
  Activity: 73.67%
NCI-H226
  Activity: 90.68%
HCT-116 [20]
  Activity: 35.61%
M14 [21]
  Activity: 43.38%
OVCAR-5
  GI50: 20.8 µM
OVCAR-5; [24]
  CC50: > 100 µM
A498
  Activity: 12.65%
SK-MEL-5 [22]
  GI50: 2.4 µM
SK-MEL-5 [22]; [24]
  CC50: > 100 µM
HOP-92
  Activity: 32.08%
OVCAR-8 [23]
  GI50: 5.4 µM
OVCAR-8 [23]; [24]
  CC50: > 100 µM
BT-549
  GI50: 2.8 µM
BT-549; [24]
  CC50: > 100 µM
HCT-15
  Activity: 24.69%

Source: ChEMBL document CHEMBL1811814, “Synthesis and evaluation of indole, pyrazole, chromone and pyrimidine based conjugates for tumor growth inhibitory activities--development of highly efficacious cytotoxic agents” (Eur J Med Chem, 2010)
